Reference: ChEMBL document CHEMBL1134588, “[2',6'-Dimethyltyrosine]dynorphin A(1-11)-NH2 analogues lacking an N-terminal amino group: potent and selective kappa opioid antagonists” (J Med Chem, 2001)

Key:
[1] = biological target: Kappa-type opioid receptor (Cavia porcellus, UniProt P41144); test: Binding affinity was measured on opioid receptor kappa 1
Cavia porcellus = species on record: Cavia porcellus; test: Inhibitory concentration of compound was measured in guinea pig ileum(GPI) assay; type: functional
Summary of the method: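 Isolated guinea pig ileum, measuring inhibition of electrically evoked contractions. Each preparation received a [Leu5]enkephalin dose-response curve as standard, and the IC50 values were normalized to it.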

Mus musculus = species on record: Mus musculus; test: Inhibitory concentration of compound was measured in mouse vas deferens assay; type: functional
Summary of the method: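 Mouse vas deferens bioassay, measuring inhibition of electrically evoked contractions. A [Leu5]enkephalin standard dose-response curve was run on each vas preparation, and the IC50 values were normalized accordingly.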

[2] = biological target: Kappa-type opioid receptor (Cavia porcellus) (UniProt P41144); test: Antagonist activity was evaluated in the guinea pig ileum assay against Dyn A(1-13)-selective agonist of opioid receptor kappa 1; type: functional, tissue-based
Kappa-type opioid receptor (Cavia porcellus), sequence (P41144 whole entry): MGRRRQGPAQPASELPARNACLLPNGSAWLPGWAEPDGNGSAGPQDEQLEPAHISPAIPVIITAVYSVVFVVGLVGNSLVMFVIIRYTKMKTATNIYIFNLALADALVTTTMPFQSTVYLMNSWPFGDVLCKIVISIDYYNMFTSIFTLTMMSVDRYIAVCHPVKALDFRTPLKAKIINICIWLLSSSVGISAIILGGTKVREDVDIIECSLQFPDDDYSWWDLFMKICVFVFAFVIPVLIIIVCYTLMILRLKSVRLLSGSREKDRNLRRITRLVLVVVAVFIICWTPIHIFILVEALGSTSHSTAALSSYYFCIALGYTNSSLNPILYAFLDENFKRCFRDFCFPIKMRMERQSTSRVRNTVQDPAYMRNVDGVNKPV

[3] = biological target: Kappa-type opioid receptor (Cavia porcellus) (UniProt P41144); test: Antagonist activity was evaluated in the guinea pig ileum assay against U50,488- selective agonist of opioid receptor kappa 1; type: functional, tissue-based
Summary of the method: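 Ke taken from agonist IC50 ratio in presence versus absence of antagonist; [Leu5]enkephalin dose-response on each ileum used to normalize IC50s. Three to six determinations, mean ± SEM.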

[4] = biological target: Delta-type opioid receptor (Mus musculus) (UniProt P32300); test: Antagonist activity was evaluated in the mouse vas deferens assay against DPDPE which is selective agonist of Delta receptor; type: functional, tissue-based
Delta-type opioid receptor (Mus musculus), sequence (P32300 whole entry): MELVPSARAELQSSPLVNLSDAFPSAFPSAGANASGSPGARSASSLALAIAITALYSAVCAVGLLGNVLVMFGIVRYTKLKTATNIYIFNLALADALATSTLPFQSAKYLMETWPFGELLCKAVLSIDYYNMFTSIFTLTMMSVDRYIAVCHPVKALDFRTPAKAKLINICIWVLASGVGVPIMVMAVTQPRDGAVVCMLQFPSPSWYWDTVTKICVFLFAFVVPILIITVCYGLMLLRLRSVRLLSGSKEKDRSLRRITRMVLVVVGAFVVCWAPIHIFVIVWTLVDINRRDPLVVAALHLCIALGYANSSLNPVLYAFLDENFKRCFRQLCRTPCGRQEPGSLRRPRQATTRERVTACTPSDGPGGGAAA
Summary of the method: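 Mouse vas deferens, electrically evoked contractions; delta antagonism against DPDPE at fixed antagonist 30 nM to 10 µM. Ke obtained from agonist IC50 ratio with versus without antagonist; each vas preparation standardized with [Leu5]enkephalin dose-response. Means of three to six determinations ± SEM.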

[5] = biological target: Mu-type opioid receptor (Cavia porcellus) (UniProt P97266); test: Antagonist activity was evaluated in the guinea pig ileum assay against TAPP-selective agonist of Mu receptor; type: functional, tissue-based
Mu-type opioid receptor (Cavia porcellus), sequence (P97266 whole entry): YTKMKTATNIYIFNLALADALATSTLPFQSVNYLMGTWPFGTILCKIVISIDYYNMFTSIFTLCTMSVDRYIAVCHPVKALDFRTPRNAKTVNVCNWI
Summary of the method: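 Mu antagonism in guinea pig ileum (electrically evoked contractions) versus agonist TAPP, fixed antagonist concentrations 100 nM to 5 µM. Ke computed from shift in agonist IC50 (with/without antagonist), IC50s normalized against per-tissue [Leu5]enkephalin standard. Mean of three to six runs ± SEM.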

Kappa-type opioid receptor, sequence (P41144 whole entry): as the sequence (P41144 whole entry) above

Molecule `CC[C@H](C)[C@H](NC(=O)[C@H](CCCN=C(N)N)NC(=O)[C@H](CCCN=C(N)N)NC(=O)[C@H](CC(C)C)NC(=O)[C@H](Cc1ccccc1)NC(=O)[C@@H](C)NC(=O)CNC(=O)[C@@H](C)Cc1c(C)cc(O)cc1C)C(=O)N[C@@H](CCCN=C(N)N)C(=O)N1CCC[C@H]1C(=O)N[C@@H](CCCCN)C(N)=O` has a Ki [1] of 2.47 nM.
`CC[C@H](C)[C@H](NC(=O)[C@H](CCCN=C(N)N)NC(=O)[C@H](CCCN=C(N)N)NC(=O)[C@H](CC(C)C)NC(=O)[C@H](Cc1ccccc1)NC(=O)CNC(=O)CNC(=O)[C@@H](N)Cc1c(C)cc(O)cc1C)C(=O)N[C@@H](CCCN=C(N)N)C(=O)N1CCC[C@H]1C(=O)N[C@@H](CCCCN)C(N)=O` showed an IC50 (Cavia porcellus) of 0.502 nM and an IC50 (Mus musculus) of 0.377 nM.
`CC[C@H](C)[C@H](NC(=O)[C@H](CCCN=C(N)N)NC(=O)[C@H](CCCN=C(N)N)NC(=O)[C@H](CC(C)C)NC(=O)[C@H](Cc1ccccc1)NC(=O)CNC(=O)CNC(=O)[C@@H](N)Cc1ccc(O)cc1)C(=O)N[C@@H](CCCN=C(N)N)C(=O)N1CCC[C@H]1C(=O)N[C@@H](CCCCN)C(N)=O` showed an IC50 (Cavia porcellus) of 0.456 nM and an IC50 (Mus musculus) of 12.9 nM.
`CC[C@H](C)[C@H](NC(=O)[C@H](CCCNC(=N)N)NC(=O)[C@H](CCCNC(=N)N)NC(=O)[C@H](CC(C)C)NC(=O)[C@H](Cc1ccccc1)NC(=O)CNC(=O)CNC(=O)CCc1c(C)cc(O)cc1C)C(=O)N[C@@H](CCCNC(=N)N)C(=O)N1CCC[C@H]1C(=O)N[C@@H](CCCCN)C(N)=O` gave a Ki [1] of 3.49 nM.
Work on `CC[C@H](C)[C@H](NC(=O)[C@H](CCCNC(=N)N)NC(=O)[C@H](CCCNC(=N)N)NC(=O)[C@H](CC(C)C)NC(=O)[C@H](Cc1ccccc1)NC(=O)CNC(=O)CNC(=O)CCc1ccc(O)cc1)C(=O)N[C@@H](CCCNC(=N)N)C(=O)N1CCC[C@H]1C(=O)N[C@@H](CCCCN)C(N)=O` yielded a Ki [1] of 30.7 nM and an IC50 (Mus musculus) of 722 nM.
For `CC[C@H](C)[C@H](NC(=O)[C@H](CCCN=C(N)N)NC(=O)[C@H](CCCN=C(N)N)NC(=O)[C@H](CC(C)C)NC(=O)[C@H](Cc1ccccc1)NC(=O)[C@@H](C)NC(=O)CNC(=O)CCc1c(C)cc(O)cc1C)C(=O)N[C@@H](CCCN=C(N)N)C(=O)N1CCC[C@H]1C(=O)N[C@@H](CCCCN)C(N)=O`, the Ki [1] was 3.84 nM.
With `Oc1ccc2c3c1O[C@H]1c4[nH]c5c(c4C[C@@]4(O)[C@@H](C2)N(CC2CC2)CC[C@]314)C[C@@]1(O)[C@H]2Cc3ccc(O)c4c3[C@@]1(CCN2CC1CC1)[C@H]5O4` [NORBINALTORPHIMINE] the Ki [1] was 0.81 nM.
With `CC[C@H](C)[C@H](NC(=O)[C@H](CCCNC(=N)N)NC(=O)[C@H](CCCNC(=N)N)NC(=O)[C@H](CC(C)C)NC(=O)[C@H](Cc1ccccc1)NC(=O)CNC(=O)CNC(=O)[C@@H](C)Cc1c(C)cc(O)cc1C)C(=O)N[C@@H](CCCNC(=N)N)C(=O)N1CCC[C@H]1C(=O)N[C@@H](CCCCN)C(N)=O` the Ke [2] was 0.632 nM, the Ke [3] was 3.92 nM and the Ke [4] was 3.22 µM. The Ke [5] was 925 nM.
